Experimental data collected from several papers.
Each line is one published result; the experiments were not run side by side.

Cc1cn([C@H]2C[C@H](N=[N+]=[N-])[C@@H](CO)O2)c(=O)[nH]c1=O
CC50 (MT4; cell growth or viability, MTT; 5 days): > 7.48 µM

NS(=O)(=O)c1nnc(NC(=O)CCC2CC3CCC2C3)s1 (stereo not shown)
compound remaining (metabolic stability; mouse, liver microsomes; 1 h): 41%

N#Cc1ccc(C[C@H](Nc2c(Nc3ccc(F)cc3)c(=O)c2=O)C(=O)N2CCc3ccccc32)cc1
compound remaining (metabolic stability; rat, liver microsomes; 10 µM, 30 min, pH 7.4): 35%

Cc1cc(C#N)cc(C)c1Oc1nc(Nc2ccc(C#N)cc2)nc(N)c1Br
CC50 (MT4; cell growth or viability, MTT; 5 days): > 4.59 µM

COc1cc(-c2cc(C(C)=O)n3ccccc23)c(OC)cc1Cn1ccnc1
compound remaining (metabolic stability; rat, liver microsomes; 1 µM, 1 h, pH 7.4): 62%

Cc1cc(/C=C/C#N)cc(C)c1Nc1ccnc(Nc2ccc(C#N)cc2)n1
CC50 (MT4; cell growth or viability, MTT; 5 days): > 5.46 µM

N#Cc1ccc(C[C@H](Nc2ncc(-c3ccc(F)cc3)o2)C(=O)N2CCc3ccccc32)cc1
compound remaining (metabolic stability; rat, liver microsomes; 10 µM, 30 min, pH 7.4): 40%

N#C[C@@]1(c2ccc3c(N)ncnn23)O[C@H](CO)[C@@H](O)[C@H]1O
fraction unbound (dog, plasma; 1 µM): 0.881

NS(=O)(=O)c1nnc(NC(=O)C2CCCC3(CCCCC3)C2)s1 (stereo not shown)
compound remaining (metabolic stability; mouse, liver microsomes; 1 h): 47.7%

N#Cc1ccc(C[C@H](NC(=O)c2cc3ccc(F)cc3[nH]2)C(=O)N2CCc3ccccc32)cc1
compound remaining (metabolic stability; rat, liver microsomes; 10 µM, 30 min, pH 7.4): 90%
